Results taken from ChEMBL document CHEMBL3124772, “Design, synthesis, and evaluation of conformationally restricted acetanilides as potent and selective β3 adrenergic receptor agonists for the treatment of overactive bladder” (J Med Chem, 2014).

Experiments:
[1] = target: Sodium-dependent serotonin transporter (Homo sapiens, UniProt P31645); test: Inhibition of human SERT expressed in HEK293 cells incubated for 30 mins prior to fluorescent substrate addition measured after 30 mins by fluorescent dye uptake assay; assay type: cell-based
In short: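 HEK293 stably expressing human SERT, 20000 cells/well plated overnight at 37 °C, then in HBSS with 20 mM HEPES and 0.1% BSA. Compound added from 100× DMSO stock, 30 min at 37 °C, then fluorescent transporter substrate for 30 more min. Fluorescence read at 440/520 nm, normalized to DMSO (0%) and 10 μM fluoxetine (100%), four-parameter fit for IC50.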

[2] = target: Sodium channel protein type 5 subunit alpha (Homo sapiens, UniProt Q14524); test: Inhibition of human NaV1.5
Sequence of Sodium channel protein type 5 subunit alpha (Q14524 whole entry): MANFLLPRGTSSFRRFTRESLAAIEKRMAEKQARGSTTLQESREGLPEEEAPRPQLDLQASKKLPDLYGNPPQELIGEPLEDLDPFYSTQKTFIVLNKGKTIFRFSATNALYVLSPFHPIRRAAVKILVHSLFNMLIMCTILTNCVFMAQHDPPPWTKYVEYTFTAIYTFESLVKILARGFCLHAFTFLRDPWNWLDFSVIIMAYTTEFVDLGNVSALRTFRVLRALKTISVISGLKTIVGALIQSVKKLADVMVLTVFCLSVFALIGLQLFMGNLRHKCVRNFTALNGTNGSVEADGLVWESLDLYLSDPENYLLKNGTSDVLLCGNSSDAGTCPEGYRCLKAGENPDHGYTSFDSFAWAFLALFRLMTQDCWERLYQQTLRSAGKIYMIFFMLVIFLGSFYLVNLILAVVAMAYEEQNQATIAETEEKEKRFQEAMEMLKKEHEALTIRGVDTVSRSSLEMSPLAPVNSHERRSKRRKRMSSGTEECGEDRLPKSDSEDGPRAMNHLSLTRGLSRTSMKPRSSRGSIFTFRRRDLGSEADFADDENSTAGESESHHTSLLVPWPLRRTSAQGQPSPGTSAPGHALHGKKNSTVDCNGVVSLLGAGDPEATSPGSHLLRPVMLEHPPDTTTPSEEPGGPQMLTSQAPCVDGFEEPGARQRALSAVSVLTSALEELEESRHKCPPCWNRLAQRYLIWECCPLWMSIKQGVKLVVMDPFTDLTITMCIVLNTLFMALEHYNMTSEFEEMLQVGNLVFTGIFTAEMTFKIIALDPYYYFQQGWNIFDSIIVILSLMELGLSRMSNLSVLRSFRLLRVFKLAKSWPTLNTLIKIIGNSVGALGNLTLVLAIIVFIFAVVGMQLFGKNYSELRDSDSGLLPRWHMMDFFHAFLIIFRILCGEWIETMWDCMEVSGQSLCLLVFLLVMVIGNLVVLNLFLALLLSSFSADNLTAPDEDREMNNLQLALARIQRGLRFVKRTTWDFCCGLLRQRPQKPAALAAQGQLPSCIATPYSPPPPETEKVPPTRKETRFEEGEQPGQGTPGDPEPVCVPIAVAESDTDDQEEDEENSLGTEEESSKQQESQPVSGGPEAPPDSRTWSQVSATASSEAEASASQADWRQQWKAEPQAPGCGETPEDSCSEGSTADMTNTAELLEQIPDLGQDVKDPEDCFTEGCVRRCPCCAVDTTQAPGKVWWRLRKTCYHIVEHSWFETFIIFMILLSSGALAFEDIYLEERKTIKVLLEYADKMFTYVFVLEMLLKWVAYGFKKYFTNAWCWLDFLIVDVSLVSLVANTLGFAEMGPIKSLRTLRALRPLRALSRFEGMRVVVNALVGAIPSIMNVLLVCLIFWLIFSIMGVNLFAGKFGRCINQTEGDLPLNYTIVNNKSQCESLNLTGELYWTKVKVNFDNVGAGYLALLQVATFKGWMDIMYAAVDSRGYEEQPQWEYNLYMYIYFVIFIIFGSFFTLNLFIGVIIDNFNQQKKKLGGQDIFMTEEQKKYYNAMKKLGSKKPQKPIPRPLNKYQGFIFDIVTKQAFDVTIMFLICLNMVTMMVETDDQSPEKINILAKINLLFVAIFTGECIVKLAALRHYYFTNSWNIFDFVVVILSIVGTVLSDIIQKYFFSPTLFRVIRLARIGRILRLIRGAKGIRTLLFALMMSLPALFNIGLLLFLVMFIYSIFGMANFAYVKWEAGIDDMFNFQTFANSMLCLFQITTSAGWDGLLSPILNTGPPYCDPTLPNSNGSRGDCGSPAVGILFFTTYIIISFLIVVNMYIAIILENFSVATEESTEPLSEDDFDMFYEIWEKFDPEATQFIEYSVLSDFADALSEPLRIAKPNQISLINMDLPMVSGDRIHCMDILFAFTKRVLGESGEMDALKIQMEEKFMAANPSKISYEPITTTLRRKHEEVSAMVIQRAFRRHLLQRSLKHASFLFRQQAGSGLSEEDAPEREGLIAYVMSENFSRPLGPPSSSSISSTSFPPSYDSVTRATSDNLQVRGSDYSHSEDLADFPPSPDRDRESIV

[3] = target: Voltage-dependent L-type calcium channel subunit alpha-1C (Homo sapiens, UniProt Q13936); test: Displacement of [3H]-diltiazem from human CaV1.2
Sequence of Voltage-dependent L-type calcium channel subunit alpha-1C (Q13936 whole entry): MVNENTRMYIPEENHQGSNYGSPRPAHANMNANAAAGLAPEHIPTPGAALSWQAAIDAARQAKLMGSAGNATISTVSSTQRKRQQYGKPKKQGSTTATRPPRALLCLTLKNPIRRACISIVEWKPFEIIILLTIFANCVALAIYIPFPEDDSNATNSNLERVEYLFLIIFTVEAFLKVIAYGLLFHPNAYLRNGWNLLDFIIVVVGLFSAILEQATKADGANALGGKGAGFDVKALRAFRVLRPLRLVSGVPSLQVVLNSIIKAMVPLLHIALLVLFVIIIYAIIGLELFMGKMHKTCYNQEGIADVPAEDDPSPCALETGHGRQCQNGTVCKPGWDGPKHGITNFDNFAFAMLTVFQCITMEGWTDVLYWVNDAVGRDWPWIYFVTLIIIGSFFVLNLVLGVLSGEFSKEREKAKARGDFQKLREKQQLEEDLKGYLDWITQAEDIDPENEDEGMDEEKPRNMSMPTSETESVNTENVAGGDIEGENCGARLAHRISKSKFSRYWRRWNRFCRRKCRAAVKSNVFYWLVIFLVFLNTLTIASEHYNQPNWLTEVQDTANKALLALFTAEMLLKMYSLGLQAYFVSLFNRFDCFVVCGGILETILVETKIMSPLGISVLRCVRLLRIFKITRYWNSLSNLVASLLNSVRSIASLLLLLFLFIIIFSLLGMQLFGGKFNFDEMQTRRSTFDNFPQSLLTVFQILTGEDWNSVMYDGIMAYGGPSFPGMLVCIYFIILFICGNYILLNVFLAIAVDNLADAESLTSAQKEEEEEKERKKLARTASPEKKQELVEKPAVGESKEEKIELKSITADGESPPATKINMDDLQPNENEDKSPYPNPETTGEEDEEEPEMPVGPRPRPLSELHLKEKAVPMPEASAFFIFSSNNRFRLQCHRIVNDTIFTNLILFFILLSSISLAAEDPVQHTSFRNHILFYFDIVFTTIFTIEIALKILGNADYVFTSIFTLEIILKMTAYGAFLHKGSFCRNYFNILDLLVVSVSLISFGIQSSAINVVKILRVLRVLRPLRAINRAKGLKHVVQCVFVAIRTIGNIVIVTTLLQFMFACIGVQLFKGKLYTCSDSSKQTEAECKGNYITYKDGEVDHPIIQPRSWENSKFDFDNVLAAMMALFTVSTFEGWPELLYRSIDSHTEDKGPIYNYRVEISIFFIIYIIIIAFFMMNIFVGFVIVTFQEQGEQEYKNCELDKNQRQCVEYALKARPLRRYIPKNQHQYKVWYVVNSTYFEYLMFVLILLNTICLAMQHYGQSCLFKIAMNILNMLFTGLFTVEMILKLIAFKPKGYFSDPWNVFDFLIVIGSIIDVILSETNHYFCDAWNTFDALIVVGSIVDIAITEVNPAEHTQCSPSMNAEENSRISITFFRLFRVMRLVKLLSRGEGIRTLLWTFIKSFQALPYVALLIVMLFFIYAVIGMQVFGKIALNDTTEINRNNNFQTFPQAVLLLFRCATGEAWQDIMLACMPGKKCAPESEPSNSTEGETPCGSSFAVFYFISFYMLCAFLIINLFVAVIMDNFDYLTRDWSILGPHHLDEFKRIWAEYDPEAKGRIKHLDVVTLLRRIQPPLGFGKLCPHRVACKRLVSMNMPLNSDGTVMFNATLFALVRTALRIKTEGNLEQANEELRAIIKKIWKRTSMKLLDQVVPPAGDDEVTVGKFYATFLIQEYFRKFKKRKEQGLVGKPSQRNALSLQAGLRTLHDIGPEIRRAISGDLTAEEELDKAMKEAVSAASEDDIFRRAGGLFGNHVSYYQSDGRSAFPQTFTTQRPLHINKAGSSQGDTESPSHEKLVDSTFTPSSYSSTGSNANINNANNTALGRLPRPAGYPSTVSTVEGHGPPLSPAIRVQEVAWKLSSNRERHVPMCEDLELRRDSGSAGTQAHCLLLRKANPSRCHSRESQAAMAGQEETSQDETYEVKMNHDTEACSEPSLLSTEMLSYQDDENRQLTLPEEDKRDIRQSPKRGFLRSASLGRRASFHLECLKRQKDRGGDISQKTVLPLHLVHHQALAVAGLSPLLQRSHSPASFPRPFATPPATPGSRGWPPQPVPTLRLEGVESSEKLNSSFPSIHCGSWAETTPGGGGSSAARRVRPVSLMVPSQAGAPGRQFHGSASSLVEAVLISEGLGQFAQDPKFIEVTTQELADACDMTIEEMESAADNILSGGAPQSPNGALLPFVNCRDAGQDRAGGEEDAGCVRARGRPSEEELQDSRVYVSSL

Cytochrome P450 3A4 = Cytochrome P450 3A4 (Homo sapiens, UniProt P08684); test: Inhibition of CYP3A4 in human liver microsomes assessed as testosterone 6beta-hydroxylation; assay type: ADME
Cytochrome P450 2D6 = Cytochrome P450 2D6 (Homo sapiens, UniProt P10635); test: Inhibition of CYP2D6 in human liver microsomes assessed as dextromethorphan O-demethylation; assay type: ADME
Sequence of Cytochrome P450 2D6 (P10635 whole entry): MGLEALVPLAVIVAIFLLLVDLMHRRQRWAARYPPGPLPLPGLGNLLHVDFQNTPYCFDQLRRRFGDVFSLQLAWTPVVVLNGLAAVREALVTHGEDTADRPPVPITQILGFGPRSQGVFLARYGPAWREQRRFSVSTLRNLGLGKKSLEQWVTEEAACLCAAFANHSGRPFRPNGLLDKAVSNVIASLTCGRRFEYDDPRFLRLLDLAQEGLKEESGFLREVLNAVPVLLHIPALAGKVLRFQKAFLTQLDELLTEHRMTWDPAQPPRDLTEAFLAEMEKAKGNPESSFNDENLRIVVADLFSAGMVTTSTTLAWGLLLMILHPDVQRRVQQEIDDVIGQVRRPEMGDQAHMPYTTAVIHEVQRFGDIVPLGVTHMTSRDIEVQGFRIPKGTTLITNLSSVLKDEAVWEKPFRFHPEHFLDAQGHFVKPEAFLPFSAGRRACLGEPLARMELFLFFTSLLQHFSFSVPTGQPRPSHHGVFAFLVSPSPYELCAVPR

Cytochrome P450 2C9 = Cytochrome P450 2C9 (Homo sapiens, UniProt P11712); test: Inhibition of CYP2C9 in human liver microsomes assessed as diclofenac alpha'-hydroxylation; assay type: ADME
[4] = Apparent permeability in MDCK2 cells; assay type: ADME, cell-based, Canis lupus familiaris, MDCK-II; details: dog, MDCK
[5] = Intrinsic clearance in rat liver microsomes; assay type: ADME; details: read-out: CLH
[6] = (§1) Fraction unbound in Sprague-Dawley rat plasma at 1 mg/kg, iv and 2 mg/kg, po; assay type: ADME, organism-based; details: Sprague-Dawley, plasma
[7] = Half life in Sprague-Dawley rat at 1 mg/kg, iv and 2 mg/kg, po; assay type: ADME, organism-based; details: in vivo
[8] = Plasma clearance in Sprague-Dawley rat at 1 mg/kg, iv and 2 mg/kg, po; assay type: ADME, organism-based
[9] = target: Beta-2 adrenergic receptor (Homo sapiens, UniProt P07550); test: Displacement of [125I]-cyanopindolol from recombinant human beta-2 adrenergic receptor expressed in CHO cell membranes after 1 hr by scintillation counting analysis
Sequence of Beta-2 adrenergic receptor (P07550 whole entry): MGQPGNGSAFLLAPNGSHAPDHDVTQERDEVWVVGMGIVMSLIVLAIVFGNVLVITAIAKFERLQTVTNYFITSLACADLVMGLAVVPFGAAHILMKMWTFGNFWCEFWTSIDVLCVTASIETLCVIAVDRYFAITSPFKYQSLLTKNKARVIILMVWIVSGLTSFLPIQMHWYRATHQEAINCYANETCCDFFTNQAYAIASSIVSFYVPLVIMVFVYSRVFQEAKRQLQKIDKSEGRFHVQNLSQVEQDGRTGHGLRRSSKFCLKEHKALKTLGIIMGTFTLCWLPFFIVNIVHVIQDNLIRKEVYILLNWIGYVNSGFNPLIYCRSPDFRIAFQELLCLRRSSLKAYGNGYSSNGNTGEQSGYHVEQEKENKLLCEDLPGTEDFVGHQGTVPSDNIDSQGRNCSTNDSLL

[10] = target: Beta-1 adrenergic receptor (Homo sapiens, UniProt P08588); test: Displacement of [125I]-cyanopindolol from recombinant human beta-1 adrenergic receptor expressed in CHO cell membranes after 1 hr by scintillation counting analysis
[11] = target: T1, Beta-3 adrenergic receptor (Homo sapiens, UniProt P13945); test: Agonist activity at human beta-3 adrenergic receptor expressed in CHO cells assessed as increase in intracellular cAMP accumulation at 10^-10 to 10^-5 M after 30 mins by time-resolved fluorescence assay relative to R-(-)isoproterenol; assay type: functional, cell-based
In short: (§2)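 CHO cells stably transfected with cloned β3-AR, harvested after 3 days subculture with enzyme-free dissociation, 6000 cells in HBSS with 5 mM HEPES, 0.1% BSA and 0.6 mM IBMX. Ligand at 10⁻¹⁰ to 10⁻⁵ M final, 30 min room temperature with labeled cAMP antibody; LANCE TR-FRET read after 1 h detection, cAMP from standard curve.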

[12] = target: T1, Beta-3 adrenergic receptor; test: Agonist activity at human beta-3 adrenergic receptor expressed in CHO cells assessed as increase in intracellular cAMP accumulation after 30 mins by time-resolved fluorescence assay; assay type: functional, cell-based; in short: as §2
Plasma = test: as §1; assay type: ADME, organism-based; details: in vivo, BLD = below limit of detection
[13] = Oral bioavailability in Sprague-Dawley rat at 2 mg/kg; assay type: ADME, organism-based; details: in vivo
[14] = target: Voltage-gated inwardly rectifying potassium channel KCNH2 (Homo sapiens, UniProt Q12809); test: Inhibition of human ERG
Homo sapiens = organism: Homo sapiens; test: Selectivity ratio of IC50 for human SERT to EC50 for human beta-3 adrenergic receptor
[15] = target: Beta-3 adrenergic receptor (Macaca mulatta) (UniProt Q28524); test: Agonist activity at rhesus monkey beta-3 adrenergic receptor expressed in CHO cells assessed as increase in intracellular cAMP accumulation at 10^-10 to 10^-5 M after 30 mins by time-resolved fluorescence assay relative to R-(-)isoproterenol; assay type: functional, cell-based; in short: as §2
[16] = target: Beta-3 adrenergic receptor (Macaca mulatta, UniProt Q28524); test: Agonist activity at rhesus monkey beta-3 adrenergic receptor expressed in CHO cells assessed as increase in intracellular cAMP accumulation after 30 mins by time-resolved fluorescence assay; assay type: functional, cell-based; in short: as §2
[17] = target: Beta-3 adrenergic receptor (Canis lupus familiaris) (UniProt O02662); test: Agonist activity at dog beta-3 adrenergic receptor expressed in CHO cells assessed as increase in intracellular cAMP accumulation at 10^-10 to 10^-5 M after 30 mins by time-resolved fluorescence assay relative to R-(-)isoproterenol; assay type: functional, cell-based; in short: as §2
[18] = target: Beta-3 adrenergic receptor (Canis lupus familiaris, UniProt O02662); test: Agonist activity at dog beta-3 adrenergic receptor expressed in CHO cells assessed as increase in intracellular cAMP accumulation after 30 mins by time-resolved fluorescence assay; assay type: functional, cell-based; in short: as §2
[19] = target: Beta-3 adrenergic receptor (Rattus norvegicus) (UniProt P26255); test: Agonist activity at rat beta-3 adrenergic receptor expressed in CHO cells assessed as increase in intracellular cAMP accumulation at 10^-10 to 10^-5 M after 30 mins by time-resolved fluorescence assay relative to R-(-)isoproterenol; assay type: functional, cell-based; in short: as §2
[20] = target: Beta-3 adrenergic receptor (Rattus norvegicus, UniProt P26255); test: Agonist activity at rat beta-3 adrenergic receptor expressed in CHO cells assessed as increase in intracellular cAMP accumulation after 30 mins by time-resolved fluorescence assay; assay type: functional, cell-based; in short: as §2

SMILES | half-life [7] | clearance [8] | IC50 [9] | IC50 [10] | Activity [11] | EC50 [12] | other results
Nc1nc2c(s1)CCC[C@H]2C(=O)Nc1ccc(C[C@@H]2CC[C@H]([C@H](O)c3ccccc3)N2)cc1 | 3 h | 185 mL/min/kg | > 20 µM | > 20 µM | 103% | 0.21 nM | Papp [4]: 5 ×10⁻⁶ cm/s; CLint scaled [5]: 63 mL/min/kg; fraction unbound [6]: 0.14; bioavailability [13]: 0%
O=C(Nc1ccc(C[C@@H]2CC[C@H]([C@H](O)c3cccnc3)N2)cc1)[C@@H]1CCc2sc(C3CC3)nc21 | – | – | > 20 µM | > 20 µM | 43% | 12.4 nM | –
Cc1nc2c(s1)CC[C@H]2C(=O)Nc1ccc(C[C@@H]2CC[C@H]([C@H](O)c3cccnc3)N2)cc1 | 1 h | 25 mL/min/kg | > 20 µM | > 20 µM | 89% | 1.15 nM | Ratio IC50/EC50 (Homo sapiens): 77; IC50 [1]: 0.089 µM; IC50 [2]: > 30 µM; IC50 [3]: > 30 µM; IC50 (Cytochrome P450 3A4): 41.8 µM; IC50 (Cytochrome P450 2D6): > 100 µM; IC50 (Cytochrome P450 2C9): 67.2 µM; Papp [4]: 17 ×10⁻⁶ cm/s; CLint scaled [5]: 62 mL/min/kg; IC50 [14]: 12 µM; fraction unbound [6]: 0.11; bioavailability [13]: 46%
CC(C)[C@@H](C(=O)Nc1ccc(C[C@@H]2CC[C@H]([C@H](O)c3ccccc3)N2)cc1)c1csc(N)n1 | – | – | > 20 µM | > 20 µM | 85% | 1.6 nM | –
C[C@@H](C(=O)Nc1ccc(C[C@@H]2CC[C@H]([C@H](O)c3cccnc3)N2)cc1)n1cccn1 | 2 h | 34 mL/min/kg | > 20 µM | > 20 µM | 102% | 16.7 nM | bioavailability [13]: 29%
C[C@@H](C(=O)Nc1ccc(C[C@@H]2CC[C@H]([C@H](O)c3ccccc3)N2)cc1)c1csc(N)n1 | – | – | > 20 µM | > 20 µM | 84% | 0.18 nM | –
Nc1nc2c(s1)CC[C@H]2C(=O)Nc1ccc(C[C@@H]2CC[C@H]([C@H](O)c3ccccc3)N2)cc1 | 4 h | 50 mL/min/kg | > 20 µM | > 20 µM | 91% | 0.15 nM | Activity [15]: 78%; EC50 [16]: 0.06 nM; Activity [17]: 102%; EC50 [18]: 0.00019 µM; Activity [19]: 100%; EC50 [20]: 0.0013 µM; IC50 [1]: 1.22 µM; IC50 [2]: 5.6 µM; IC50 [3]: > 30 µM; IC50 (Cytochrome P450 3A4): 86 µM; IC50 (Cytochrome P450 2D6): 18.3 µM; IC50 (Cytochrome P450 2C9): > 100 µM; Papp [4]: 5 ×10⁻⁶ cm/s; CLint scaled [5]: 59 mL/min/kg; IC50 [14]: 12.7 µM; fraction unbound [6]: 0.18; bioavailability [13]: 6%
O=C(Cn1cccn1)Nc1ccc(C[C@@H]2CC[C@H]([C@H](O)c3cccnc3)N2)cc1 | – | – | > 20 µM | > 20 µM | 72% | 76.7 nM | –
O=C(Nc1ccc(C[C@@H]2CC[C@H]([C@H](O)c3ccccc3)N2)cc1)[C@@H]1CCc2scnc21 | 1 h | 80 mL/min/kg | > 20 µM | > 20 µM | 101% | 0.64 nM | Papp [4]: 24 ×10⁻⁶ cm/s; CLint scaled [5]: 68 mL/min/kg; fraction unbound [6]: 0.1; bioavailability [13]: 12%
CCc1nc2c(s1)CC[C@H]2C(=O)Nc1ccc(C[C@@H]2CC[C@H]([C@H](O)c3cccnc3)N2)cc1 | – | – | > 20 µM | > 20 µM | 49% | 13.6 nM | –

The next lines start with results.

half-life [7] | clearance [8] | IC50 [9] | IC50 [10] | Activity [11] | EC50 [12] | SMILES | other results
8 h | 11 mL/min/kg | > 20 µM | > 20 µM | 92% | – | Nc1nc(CC(=O)Nc2ccc(C[C@@H]3CCC([C@H](O)c4ccccc4)N3)cc2)cs1 (single isomer, unassigned) | IC50 [1]: 1.61 µM; IC50 [2]: > 30 µM; IC50 [3]: 8.2 µM; IC50 (Cytochrome P450 3A4): > 100 µM; IC50 (Cytochrome P450 2D6): 2.2 µM; IC50 (Cytochrome P450 2C9): > 100 µM; Papp [4]: 5 ×10⁻⁶ cm/s; CLint scaled [5]: 38 mL/min/kg; fraction unbound [6]: 0.06
– | – | > 20 µM | > 20 µM | 37% | 1.95 nM | CCc1nc2c(s1)CC[C@H]2C(=O)Nc1ccc(C[C@@H]2CC[C@H]([C@H](O)c3ccccc3)N2)cc1 | –
4 h | 32 mL/min/kg | > 20 µM | > 20 µM | 101% | 0.37 nM | Nc1nc2c(s1)CC[C@H]2C(=O)Nc1ccc(C[C@@H]2CC[C@H]([C@H](O)c3cccnc3)N2)cc1 | Papp [4]: < 1 ×10⁻⁶ cm/s; CLint scaled [5]: 57 mL/min/kg; Fu (Plasma): BLD; bioavailability [13]: 0%
– | – | > 20 µM | > 20 µM | 85% | 0.67 nM | C[C@H](C(=O)Nc1ccc(C[C@@H]2CC[C@H]([C@H](O)c3ccccc3)N2)cc1)c1csc(N)n1 | –
– | – | > 20 µM | > 20 µM | 70% | 1.86 nM | Nc1nc2c(s1)CCCC[C@H]2C(=O)Nc1ccc(C[C@@H]2CC[C@H]([C@H](O)c3ccccc3)N2)cc1 | –
– | – | > 20 µM | > 20 µM | 85% | 0.83 nM | CC[C@@H](C(=O)Nc1ccc(C[C@@H]2CC[C@H]([C@H](O)c3ccccc3)N2)cc1)c1csc(N)n1 | –
– | – | 2.51 µM | 4.33 µM | 76% | 186 nM | O=C(Nc1ccc(C[C@@H]2CC[C@H]([C@H](O)c3ccccc3)N2)cc1)[C@@H]1CCc2sc(-c3ccc(F)cc3)nc21 | –
– | – | > 20 µM | > 20 µM | 66% | 0.88 nM | CCC[C@@H](C(=O)Nc1ccc(C[C@@H]2CC[C@H]([C@H](O)c3ccccc3)N2)cc1)c1csc(N)n1 | –
1 h | 87 mL/min/kg | > 20 µM | > 20 µM | 96% | 0.48 nM | Cc1nc2c(s1)CC[C@H]2C(=O)Nc1ccc(C[C@@H]2CC[C@H]([C@H](O)c3ccccc3)N2)cc1 | Papp [4]: 26 ×10⁻⁶ cm/s; CLint scaled [5]: 135 mL/min/kg; fraction unbound [6]: 0.05; bioavailability [13]: 6%
– | – | 8.45 µM | > 20 µM | 93% | 0.15 nM | Nc1nc2c(s1)CC[C@H]2C(=O)Nc1ccc(C[C@@H]2CC[C@H]([C@H](O)c3cccc(Cl)c3)N2)cc1 | –
– | – | > 20 µM | > 20 µM | 91% | 44.2 nM | Nc1nc2c(s1)CC[C@@H]2C(=O)Nc1ccc(C[C@@H]2CC[C@H]([C@H](O)c3ccccc3)N2)cc1 | –
– | – | > 20 µM | > 20 µM | 94% | 0.04 nM | Nc1nc2c(s1)CC[C@H]2C(=O)Nc1ccc(C[C@@H]2CC[C@H]([C@H](O)c3cccc(F)c3)N2)cc1 | IC50 [14]: 4 µM
– | – | > 20 µM | > 20 µM | 72% | 0.13 nM | Nc1nc2c(s1)CC[C@H]2C(=O)Nc1ccc(C[C@@H]2CC[C@H]([C@H](O)c3ccc(F)cc3)N2)cc1 | IC50 [14]: 5.6 µM
– | – | 2.47 µM | 13.3 µM | 15% | 8.78 nM | O=C(Nc1ccc(C[C@@H]2CC[C@H]([C@H](O)c3cccnc3)N2)cc1)[C@@H]1CCc2sc(-c3ccc(F)cc3)nc21 | –
